Molecular target: T1, Stimulator of interferon genes protein (Homo sapiens, UniProt Q86WV6)
Assay: Activation of wild-type human STING expressed in HEK293T cells assessed as IRF3 reporter activation at 10 uM measured after 20 hrs by luciferase reporter gene assay
Assay type: cell-based
Settings: not given
Outline: (§1)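 HEK293T-hSTING cells carrying a secreted luciferase reporter under an IRF-inducible promoter, made by blasticidin selection and clonal selection; parental HEK293T-luciferase cells as control. 5 x 10^5 cells per well treated at a single concentration. Supernatant luciferase read after 20 h by Quanti-Luc, as % activation relative to a positive-control agonist.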

T1 sequence (Q86WV6 whole entry): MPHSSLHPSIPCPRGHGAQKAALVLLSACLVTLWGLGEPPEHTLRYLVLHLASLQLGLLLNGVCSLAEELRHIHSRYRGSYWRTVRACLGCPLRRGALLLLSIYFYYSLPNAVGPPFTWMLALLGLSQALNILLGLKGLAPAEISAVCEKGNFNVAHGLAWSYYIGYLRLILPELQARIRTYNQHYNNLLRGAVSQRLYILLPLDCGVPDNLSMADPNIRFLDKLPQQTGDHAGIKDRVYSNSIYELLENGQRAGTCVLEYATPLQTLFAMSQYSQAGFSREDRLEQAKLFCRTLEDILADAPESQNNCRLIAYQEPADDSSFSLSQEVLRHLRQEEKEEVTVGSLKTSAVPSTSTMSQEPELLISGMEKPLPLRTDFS

Point of comparison: `O=C(NCc1ccco1)c1ccc2c(c1)N(Cc1c(F)cccc1Cl)C(=O)CO2`, Activity 30%. Against it:
- CN1C(=O)C(C)(Cc2ccccc2)c2cc(C(=O)NCc3ccco3)ccc21 (stereo unspecified) — lower, -1%
- O=C(NCc1ccco1)c1ccc2c(c1)N(Cc1ccccc1)C(=O)CS2 — lower, 27%
- O=C(NCc1ccco1)c1ccc2[nH]c(=O)n(Cc3ccccc3)c(=O)c2c1 — lower, 0%
- O=C(NCc1ccco1)c1ccc2[nH]c(=O)n(Cc3ccccc3Cl)c2c1 — lower, -1%
- O=C(NCc1c(F)cc(F)cc1F)c1ccc2c(c1)N(C(=O)c1c(F)cccc1Cl)CCO2 — lower, 26%
- O=C(NCc1ccco1)c1ccc2ccn(Cc3ccccc3)c2c1 — lower, -1%
- O=C(NCc1ccco1)c1ccc2c(c1)N(Cc1ccccc1)C(=O)CCO2 — lower, -1%
- O=C(NCc1ccco1)c1ccc2c(c1)N(Cc1c(F)cccc1Cl)C(=O)C21CC1 — lower, 6%

Same assay, conditions: filed as activator

Point of comparison: `CC1(C)C(=O)N(Cc2ccccc2F)c2cc(C(=O)NCc3ccco3)ccc21`, Activity 73%. Against it:
- O=C(NCc1ccco1)c1ccc2c(c1)N(Cc1c(F)cccc1Cl)C(=O)CC2 — higher, 105%
- O=C(NCc1c(F)cc(F)cc1F)c1cnc2c(c1)N(Cc1cc(F)cc(F)c1)C(=O)CC2 — lower, 58%

Molecular target: T1, Stimulator of interferon genes protein
Assay: Activation of wild-type human STING expressed in HEK293T cells assessed as IRF3 reporter activation at 1 uM measured after 20 hrs by luciferase reporter gene assay
Assay type: cell-based
Settings: not given
Outline: as §1

Point of comparison: `CC1Oc2ncc(C(=O)NCc3c(F)cc(F)cc3F)cc2N(Cc2cc(F)cc(F)c2)C1=O` (racemic), Activity 6%. Against it:
- COC1(C)C(=O)N(Cc2c(F)cccc2Cl)c2cc(C(=O)NCc3c(F)cc(F)cc3F)ccc21 (racemic) — higher, 20%
- O=C(NCc1c(F)cc(F)cc1F)c1cnc2c(c1)N(Cc1cc(F)cc(F)c1)C(=O)CO2 — lower, 3%
- O=C(NCc1c(F)cc(F)cc1F)c1ccc2c(n1)N(Cc1cc(F)cc(F)c1)C(=O)CC2 — lower, 5%

Same assay, conditions: filed as activator

Point of comparison: `CC1Cc2ccc(C(=O)NCc3c(F)cc(F)cc3F)cc2N(Cc2c(F)cccc2Cl)C1=O` (racemic), Activity 92%. Against it:
- CC1Oc2ccc(C(=O)NCc3c(F)cc(F)cc3F)cc2N(Cc2cc(F)cc(F)c2)C1=O (racemic) — higher, 95%
- O=C(NCc1c(F)cc(F)cc1F)c1ccc2c(c1)N(Cc1c(F)cccc1Cl)C(=O)CC2 — higher, 107%
- CC1Cc2ccc(C(=O)NCc3c(F)cc(F)cc3F)cc2N(Cc2cc(F)cc(F)c2)S1(=O)=O (racemic) — lower, 40%
- CC1(C#N)C(=O)N(Cc2c(F)cccc2Cl)c2cc(C(=O)NCc3c(F)cc(F)cc3F)ccc21 (racemic) — higher, 102%
- CC1(C)C(=O)N(Cc2ccccc2F)c2cc(C(=O)NCc3c(F)cc(F)cc3F)ccc21 — higher, 116%
- CC1(C)CC(=O)N(Cc2cc(F)cc(F)c2)c2cc(C(=O)NCc3c(F)cc(F)cc3F)ccc21 — higher, 102%

Molecular target: T1, Stimulator of interferon genes protein
Assay: Activation of wild-type human STING expressed in HEK293T cells assessed as IRF3 reporter activation at 100 uM measured after 20 hrs by luciferase reporter gene assay
Assay type: cell-based
Settings: not given
Outline: as §1

`O=C(NCc1ccco1)c1ccc2c(c1)N(Cc1c(F)cccc1Cl)C(=O)C[S+]2[O-]` (stereo unspecified) showed an Activity of 7%.

Molecular target: T1, Stimulator of interferon genes protein
Assay: Activation of wild-type human STING expressed in HEK293T cells assessed as IRF3 reporter activation at 50 uM measured after 20 hrs by luciferase reporter gene assay
Assay type: cell-based
Settings: not given
Outline: as §1

In the case of `O=C(NCc1ccco1)c1ccc2c(c1)N(Cc1ccccc1F)C(=O)C2=O`, the Activity is reported as 0%.

Molecular target: T1, Stimulator of interferon genes protein
Assay: Activation of wild-type human STING expressed in HEK293T cells assessed as IRF3 reporter activation at 20 uM measured after 20 hrs by luciferase reporter gene assay
Assay type: cell-based
Settings: filed as activator
Outline: as §1

Work on `CC1(O)C(=O)N(Cc2c(F)cccc2Cl)c2cc(C(=O)NCc3c(F)cc(F)cc3F)ccc21` (racemic) yielded an Activity of 67%.

— ChEMBL document CHEMBL4732051, “The discovery of potent small molecule activators of human STING” (Eur J Med Chem, 2021)
